# Active and inactive are the calls of the source. The calls are words filed in the database; no cut-off is given here.
# How the values were obtained:
# Type in all cases: nucleic-acid assay
# [1] = tested on: Nucleic Acid; assay: Binding affinity to r-(CGCUGGGCGUUAAUCAAAGAGGCGAAC)-RNA assessed as melting temperature at 1.5 uM by UV-visible spectrophotometry
# In short: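 Each strand at 1.5 µM: ODN plus complementary 27-mer RNA in 100 mM NaCl, 50 mM MES pH 5. Samples were heated at 85 °C for 10 min and cooled slowly. Melting curves were recorded at 260 nm while warming 20 to 80 °C at 1.0 °C/min to obtain Tm.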
# [2] = tested on: Nucleic Acid; assay: Binding affinity to FAM-tagged r-(CAAGCGGAGAAAYUAAUUGCGGGUCGC)-RNA assessed as crosslinking at 10 uM by alkylation method
# In short: (§1)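 Reactive ODN at 10 µM with 1 µM FAM-labeled target DNA or RNA in 100 mM NaCl, 50 mM MES pH 5 plus RNase OUT, mixed at 0 °C and then incubated at 37 °C. Reactions were stopped at set times with formamide/EDTA/bromophenol blue buffer. Products were resolved on 15% denaturing polyacrylamide gel with 7 M urea, and FAM band intensities were quantified to give crosslinking yield.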
# [3] = tested on: Nucleic Acid; assay: Binding affinity to FAM-tagged r-(GAAAYAAGAGGAAAGA)-RNA assessed as crosslinking at 10 uM by alkylation method; in short: as §1
# [4] = tested on: Nucleic Acid; assay: Binding affinity to FAM-tagged d-(GAAAYAAGAGGAAAGA)-DNA assessed as crosslinking at 10 uM by alkylation method; in short: as §1
SMILES,Tm [1],Activity [2],Activity [3],Activity [4]
CSCCc1nc(N)nc2c1ncn2[C@H]1C[C@H](OP(=O)(O)OC[C@H]2O[C@@H](n3cnc4c(N)ncnc43)[C@H](O)[C@@H]2OP(=O)(O)OC[C@H]2O[C@@H](n3cc(C)c(=O)[nH]c3=O)C[C@@H]2OP(=O)(O)OC[C@H]2O[C@@H](n3cc(C)c(=O)[nH]c3=O)C[C@@H]2OP(=O)(O)OC[C@H]2O[C@@H](n3cnc4c(N)ncnc43)[C@H](O)[C@@H]2OP(=O)(O)OC[C@H]2O[C@@H](n3cnc4c(N)ncnc43)[C@H](O)[C@@H]2OP(=O)(O)OC[C@H]2O[C@@H](n3ccc(N)nc3=O)[C@H](O)[C@@H]2OP(=O)(O)OC[C@H]2O[C@@H](n3cnc4c(=O)[nH]c(N)nc43)[C@H](O)[C@@H]2OP(=O)(O)OC[C@H]2O[C@@H](n3ccc(N)nc3=O)[C@H](O)[C@@H]2OP(=O)(O)OC[C@H]2O[C@@H](n3ccc(N)nc3=O)[C@H](O)[C@@H]2OP(=O)(O)O)[C@@H](COP(=O)(O)O[C@H]2C[C@H](n3cc(C)c(=O)[nH]c3=O)O[C@@H]2COP(=O)(O)O[C@H]2C[C@H](n3cc(C)c(=O)[nH]c3=O)O[C@@H]2COP(=O)(O)O[C@H]2C[C@H](n3cc(C)c(=O)[nH]c3=O)O[C@@H]2COP(=O)(O)O[C@H]2[C@@H](O)[C@H](n3ccc(N)nc3=O)O[C@@H]2COP(=O)(O)O[C@H]2C[C@H](n3cc(C)c(=O)[nH]c3=O)O[C@@H]2COP(=O)(O)O[C@H]2[C@@H](O)[C@H](n3ccc(N)nc3=O)O[C@@H]2COP(=O)(O)O[C@H]2[C@@H](O)[C@H](n3ccc(N)nc3=O)O[C@@H]2COP(=O)(O)O[C@H]2[C@@H](O)[C@H](n3cnc4c(=O)[nH]c(N)nc43)O[C@@H]2COP(=O)(O)O[C@H]2[C@@H](O)[C@H](n3ccc(N)nc3=O)O[C@@H]2COP(=O)(O)O[C@H]2C[C@H](n3cc(C)c(=O)[nH]c3=O)O[C@@H]2COP(=O)(O)O[C@H]2C[C@H](n3cc(C)c(=O)[nH]c3=O)O[C@@H]2CO)O1,49.4 °C,Active,,
CSCCc1nc(N)nc2c1ncn2CCCC[C@H]1C[C@H](OP(=O)(O)OC[C@H]2O[C@@H](n3cc(C)c(=O)[nH]c3=O)C[C@@H]2OP(=O)(O)OC[C@H]2O[C@@H](n3cc(C)c(=O)[nH]c3=O)C[C@@H]2OP(=O)(O)OC[C@H]2O[C@@H](n3ccc(N)nc3=O)[C@H](O)[C@@H]2OP(=O)(O)OC[C@H]2O[C@@H](n3cc(C)c(=O)[nH]c3=O)C[C@@H]2OP(=O)(O)OC[C@H]2O[C@@H](n3ccc(N)nc3=O)[C@H](O)[C@@H]2OP(=O)(O)OC[C@H]2O[C@@H](n3ccc(N)nc3=O)[C@H](O)[C@@H]2OP(=O)(O)OC[C@H]2O[C@@H](n3cc(C)c(=O)[nH]c3=O)C[C@@H]2OP(=O)(O)OC[C@H]2O[C@@H](n3cc(C)c(=O)[nH]c3=O)C[C@@H]2OP(=O)(O)OC[C@H]2O[C@@H](n3cc(C)c(=O)[nH]c3=O)C[C@@H]2OP(=O)(O)OC[C@H]2O[C@@H](n3ccc(N)nc3=O)[C@H](O)[C@@H]2OP(=O)(O)OC[C@H]2O[C@@H](n3cc(C)c(=O)[nH]c3=O)C[C@@H]2OP(=O)(O)O)[C@@H](COP(=O)(O)O[C@H]2C[C@H](n3cc(C)c(=O)[nH]c3=O)O[C@@H]2COP(=O)(O)O[C@H]2C[C@H](n3cc(C)c(=O)[nH]c3=O)O[C@@H]2COP(=O)(O)O[C@H]2C[C@H](n3cc(C)c(=O)[nH]c3=O)O[C@@H]2COP(=O)(O)O[C@H]2[C@@H](O)[C@H](n3ccc(N)nc3=O)O[C@@H]2CO)O1,,,inactive,inactive
CSCCc1nc(N)nc2c1ncn2CC[C@H]1C[C@H](OP(=O)(O)OC[C@H]2O[C@@H](n3cnc4c(N)ncnc43)[C@H](O)[C@@H]2OP(=O)(O)OC[C@H]2O[C@@H](n3cc(C)c(=O)[nH]c3=O)C[C@@H]2OP(=O)(O)OC[C@H]2O[C@@H](n3cc(C)c(=O)[nH]c3=O)C[C@@H]2OP(=O)(O)OC[C@H]2O[C@@H](n3cnc4c(N)ncnc43)[C@H](O)[C@@H]2OP(=O)(O)OC[C@H]2O[C@@H](n3cnc4c(N)ncnc43)[C@H](O)[C@@H]2OP(=O)(O)OC[C@H]2O[C@@H](n3ccc(N)nc3=O)[C@H](O)[C@@H]2OP(=O)(O)OC[C@H]2O[C@@H](n3cnc4c(=O)[nH]c(N)nc43)[C@H](O)[C@@H]2OP(=O)(O)OC[C@H]2O[C@@H](n3ccc(N)nc3=O)[C@H](O)[C@@H]2OP(=O)(O)OC[C@H]2O[C@@H](n3ccc(N)nc3=O)[C@H](O)[C@@H]2OP(=O)(O)O)[C@@H](COP(=O)(O)O[C@H]2C[C@H](n3cc(C)c(=O)[nH]c3=O)O[C@@H]2COP(=O)(O)O[C@H]2C[C@H](n3cc(C)c(=O)[nH]c3=O)O[C@@H]2COP(=O)(O)O[C@H]2C[C@H](n3cc(C)c(=O)[nH]c3=O)O[C@@H]2COP(=O)(O)O[C@H]2[C@@H](O)[C@H](n3ccc(N)nc3=O)O[C@@H]2COP(=O)(O)O[C@H]2C[C@H](n3cc(C)c(=O)[nH]c3=O)O[C@@H]2COP(=O)(O)O[C@H]2[C@@H](O)[C@H](n3ccc(N)nc3=O)O[C@@H]2COP(=O)(O)O[C@H]2[C@@H](O)[C@H](n3ccc(N)nc3=O)O[C@@H]2COP(=O)(O)O[C@H]2[C@@H](O)[C@H](n3cnc4c(=O)[nH]c(N)nc43)O[C@@H]2COP(=O)(O)O[C@H]2[C@@H](O)[C@H](n3ccc(N)nc3=O)O[C@@H]2COP(=O)(O)O[C@H]2C[C@H](n3cc(C)c(=O)[nH]c3=O)O[C@@H]2COP(=O)(O)O[C@H]2C[C@H](n3cc(C)c(=O)[nH]c3=O)O[C@@H]2CO)O1,50.4 °C,Active,,
Cc1cn([C@H]2C[C@H](OP(=O)(O)OC[C@H]3O[C@@H](n4cc(C)c(=O)[nH]c4=O)C[C@@H]3OP(=O)(O)OC[C@H]3O[C@@H](n4ccc(N)nc4=O)[C@H](O)[C@@H]3OP(=O)(O)OC[C@H]3O[C@@H](n4cnc5c(=O)[nH]c(N)nc54)[C@H](O)[C@@H]3OP(=O)(O)OC[C@H]3O[C@@H](n4ccc(N)nc4=O)[C@H](O)[C@@H]3OP(=O)(O)OC[C@H]3O[C@@H](n4ccc(N)nc4=O)[C@H](O)[C@@H]3OP(=O)(O)OC[C@H]3O[C@@H](n4cc(C)c(=O)[nH]c4=O)C[C@@H]3OP(=O)(O)OC[C@H]3O[C@@H](n4ccc(N)nc4=O)[C@H](O)[C@@H]3OP(=O)(O)OC[C@H]3O[C@@H](n4cc(C)c(=O)[nH]c4=O)C[C@@H]3OP(=O)(O)OC[C@H]3O[C@@H](n4cc(C)c(=O)[nH]c4=O)C[C@@H]3OP(=O)(O)OC[C@H]3O[C@@H](n4cc(C)c(=O)[nH]c4=O)C[C@@H]3OP(=O)(O)OC[C@H]3O[C@@H](n4cnc5c(=O)[nH]c(N)nc54)[C@H](O)[C@@H]3OP(=O)(O)OC[C@H]3O[C@@H](n4cnc5c(N)ncnc54)[C@H](O)[C@@H]3OP(=O)(O)OC[C@H]3O[C@@H](n4cc(C)c(=O)[nH]c4=O)C[C@@H]3OP(=O)(O)OC[C@H]3O[C@@H](n4cc(C)c(=O)[nH]c4=O)C[C@@H]3OP(=O)(O)OC[C@H]3O[C@@H](n4cnc5c(N)ncnc54)[C@H](O)[C@@H]3OP(=O)(O)OC[C@H]3O[C@@H](n4cnc5c(N)ncnc54)[C@H](O)[C@@H]3OP(=O)(O)OC[C@H]3O[C@@H](n4ccc(N)nc4=O)[C@H](O)[C@@H]3OP(=O)(O)OC[C@H]3O[C@@H](n4cnc5c(=O)[nH]c(N)nc54)[C@H](O)[C@@H]3OP(=O)(O)OC[C@H]3O[C@@H](n4ccc(N)nc4=O)[C@H](O)[C@@H]3OP(=O)(O)OC[C@H]3O[C@@H](n4ccc(N)nc4=O)[C@H](O)[C@@H]3OP(=O)(O)O)[C@@H](CO)O2)c(=O)[nH]c1=O,55.8 °C,,,

# Other lines, results leading:
Tm [1],Activity [2],Activity [3],Activity [4],SMILES
,,inactive,inactive,CSCCc1nc(N)nc2c1ncn2[C@H]1C[C@H](OP(=O)(O)OC[C@H]2O[C@@H](n3cc(C)c(=O)[nH]c3=O)C[C@@H]2OP(=O)(O)OC[C@H]2O[C@@H](n3cc(C)c(=O)[nH]c3=O)C[C@@H]2OP(=O)(O)OC[C@H]2O[C@@H](n3ccc(N)nc3=O)[C@H](O)[C@@H]2OP(=O)(O)OC[C@H]2O[C@@H](n3cc(C)c(=O)[nH]c3=O)C[C@@H]2OP(=O)(O)OC[C@H]2O[C@@H](n3ccc(N)nc3=O)[C@H](O)[C@@H]2OP(=O)(O)OC[C@H]2O[C@@H](n3ccc(N)nc3=O)[C@H](O)[C@@H]2OP(=O)(O)OC[C@H]2O[C@@H](n3cc(C)c(=O)[nH]c3=O)C[C@@H]2OP(=O)(O)OC[C@H]2O[C@@H](n3cc(C)c(=O)[nH]c3=O)C[C@@H]2OP(=O)(O)OC[C@H]2O[C@@H](n3cc(C)c(=O)[nH]c3=O)C[C@@H]2OP(=O)(O)OC[C@H]2O[C@@H](n3ccc(N)nc3=O)[C@H](O)[C@@H]2OP(=O)(O)OC[C@H]2O[C@@H](n3cc(C)c(=O)[nH]c3=O)C[C@@H]2OP(=O)(O)O)[C@@H](COP(=O)(O)O[C@H]2C[C@H](n3cc(C)c(=O)[nH]c3=O)O[C@@H]2COP(=O)(O)O[C@H]2C[C@H](n3cc(C)c(=O)[nH]c3=O)O[C@@H]2COP(=O)(O)O[C@H]2C[C@H](n3cc(C)c(=O)[nH]c3=O)O[C@@H]2COP(=O)(O)O[C@H]2[C@@H](O)[C@H](n3ccc(N)nc3=O)O[C@@H]2CO)O1
,,inactive,inactive,CSCCc1nc(N)nc2c1ncn2C[C@H]1C[C@H](OP(=O)(O)OC[C@H]2O[C@@H](n3cc(C)c(=O)[nH]c3=O)C[C@@H]2OP(=O)(O)OC[C@H]2O[C@@H](n3cc(C)c(=O)[nH]c3=O)C[C@@H]2OP(=O)(O)OC[C@H]2O[C@@H](n3ccc(N)nc3=O)[C@H](O)[C@@H]2OP(=O)(O)OC[C@H]2O[C@@H](n3cc(C)c(=O)[nH]c3=O)C[C@@H]2OP(=O)(O)OC[C@H]2O[C@@H](n3ccc(N)nc3=O)[C@H](O)[C@@H]2OP(=O)(O)OC[C@H]2O[C@@H](n3ccc(N)nc3=O)[C@H](O)[C@@H]2OP(=O)(O)OC[C@H]2O[C@@H](n3cc(C)c(=O)[nH]c3=O)C[C@@H]2OP(=O)(O)OC[C@H]2O[C@@H](n3cc(C)c(=O)[nH]c3=O)C[C@@H]2OP(=O)(O)OC[C@H]2O[C@@H](n3cc(C)c(=O)[nH]c3=O)C[C@@H]2OP(=O)(O)OC[C@H]2O[C@@H](n3ccc(N)nc3=O)[C@H](O)[C@@H]2OP(=O)(O)OC[C@H]2O[C@@H](n3cc(C)c(=O)[nH]c3=O)C[C@@H]2OP(=O)(O)O)[C@@H](COP(=O)(O)O[C@H]2C[C@H](n3cc(C)c(=O)[nH]c3=O)O[C@@H]2COP(=O)(O)O[C@H]2C[C@H](n3cc(C)c(=O)[nH]c3=O)O[C@@H]2COP(=O)(O)O[C@H]2C[C@H](n3cc(C)c(=O)[nH]c3=O)O[C@@H]2COP(=O)(O)O[C@H]2[C@@H](O)[C@H](n3ccc(N)nc3=O)O[C@@H]2CO)O1

# Source: ChEMBL document CHEMBL1157100, “The alkyl-connected 2-amino-6-vinylpurine (AVP) crosslinking agent for improved selectivity to the cytosine base in RNA” (Bioorg Med Chem, 2010)
